Measurements as given in ChEMBL document CHEMBL1124387, “Cardiotonic agents. 9. Synthesis and biological evaluation of a series of (E)-4,5-dihydro-6-[2-[4-(1H-imidazol-1-yl)phenyl]ethenyl]-3 (2H)-pyridazinones: a novel class of compounds with positive inotropic, antithrombotic, and vasodilatory activities for the treatment of congestive heart failure” (J Med Chem, 1989).
“And” between values parts separate entries of the source, which are not always exact repeats. Equal values may be shown once.

Assays:
Canis familiaris [1] = species: Canis familiaris; assay: 50% increase in myocardial contractility (dP/dT max) in dogs; type: functional, Canis lupus familiaris, Myocardium
Procedure, shortened: (§1)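 Acutely instrumented anesthetized dogs (n = 6), 30-min control period. Compound in 0.9% saline, or dilute HCl diluted with saline, at 0.1 mL/kg iv over 1 min. At least four ascending half-log doses, 10 min apart, one compound per animal. Recorded: LV dP/dtmax, heart rate, aortic pressure and forelimb resistance. Values are maximum response from control average ± SEM.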

Canis familiaris [2] = assay: Hemodynamic activity in anesthetized dog as percent change from baseline (2271 mmHg/s) in left ventricular myocardial activity at 0.1 mg/kg administered intravenously; type: functional, Canis lupus familiaris, Heart left ventricle; details: route intravenous
Canis familiaris [3] = assay: Hemodynamic activity in anesthetized dog as percent change from baseline (2271 mmHg/s) in left ventricular myocardial activity at 0.3 mg/kg administered intravenously; type: functional, Canis lupus familiaris, Heart left ventricle; details: route intravenous
Canis familiaris [4] = assay: Hemodynamic activity in anesthetized dog as percent change from baseline (2271 mmHg/s) in left ventricular myocardial activity at 1 mg/kg administered intravenously; type: functional, Canis lupus familiaris, Heart left ventricle; details: route intravenous
Canis familiaris [5] = assay: Hemodynamic activity in anesthetized dog as percent change in left ventricular myocardial activity from baseline (2271 mmHg/s) at 0.01 mg/kg administered intravenously; type: functional, Canis lupus familiaris, Heart left ventricle; details: route intravenous; procedure, shortened: as §1
Canis familiaris [6] = assay: Hemodynamic activity in anesthetized dog as percent change in left ventricular myocardial activity from baseline (2271 mmHg/s) at 0.03 mg/kg administered intravenously; type: functional, Canis lupus familiaris, Heart left ventricle; details: route intravenous; procedure, shortened: as §1
Homo sapiens [7] = species: Homo sapiens; assay: In vitro inhibition of ADP stimulated platelet aggregation in human thrombocyte enriched plasma; type: functional
Procedure, shortened: (§2)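 Human platelet-rich plasma from aspirin/NSAID-free donors, adjusted to 250 000 platelets/μL with platelet-poor plasma. Drug in DMSO/saline (1% DMSO final) was added before ADP or collagen, with doses set by titration. Read-out was aggregation extent (ADP, curve height) or rate (collagen, major slope) as % of saline control.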

Homo sapiens [8] = species: Homo sapiens; assay: In vitro inhibition of collagen stimulated platelet aggregation in human thrombocyte enriched plasma; type: functional; procedure, shortened: as §2
Homo sapiens [9] = species: Homo sapiens; assay: In vitro inhibition of ADP stimulated platelet aggregation in human whole blood; type: functional
Procedure, shortened: (§3)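 Human whole blood from aspirin/NSAID-free fasted donors, read by impedance aggregometry 5 min after adding ADP or collagen. Aggregation expressed as % of control (2-6 replicates), plotted against log drug concentration; IC50 obtained by extrapolation.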

Homo sapiens [10] = species: Homo sapiens; assay: In vitro inhibition of collagen stimulated platelet aggregation in human whole blood; type: functional; procedure, shortened: as §3
[11] = Partition coefficient (logP); type: physicochemical; details: octanol/water
Phosphodiesterase 3 [12] = biological target: T1, Phosphodiesterase 3 (Homo sapiens, UniProt Q14432+Q13370); assay: Inhibition of Phosphodiesterase 3 from human platelets at 1E-7-1E-4M or 1.0E-6 to 1E-3 M
Procedure, shortened: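 Fraction III cAMP-PDE from guinea pig heart or human platelets. Substrate [3H]cyclic AMP 1.0 μM at 30°C, with hydrolysis held to ≤10-20% and kept linear over 30 min.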

[13] = Inhibition of phosphodiesterase 3 from guinea pig cardiac tissue at 1E-7-1E-4M or 1.0E-6 to 1E-3 M; design: species or system Cavia porcellus
Procedure, shortened: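 Fraction III cAMP-PDE from guinea pig heart or human platelets. Substrate [3H]cyclic AMP 1.0 μM at 30°C, with hydrolysis held to ≤10-20% and kept linear over 30 min. Compounds in DMSO, 2.5% final.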

Canis familiaris [14] = assay: Hemodynamic activity in anesthetized dog as percent change in left ventricular myocardial activity from baseline (2271 mmHg/s) at 0.001 mg/kg administered intravenously; type: functional, Canis lupus familiaris, Heart left ventricle; details: route intravenous; procedure, shortened: as §1
Canis familiaris [15] = assay: Hemodynamic activity in anesthetized dog as percent change in left ventricular myocardial activity from baseline (2271 mmHg/s) at 0.003 mg/kg administered intravenously; type: functional, Canis lupus familiaris, Heart left ventricle; details: route intravenous; procedure, shortened: as §1
Canis familiaris [16] = assay: Decrease in thrombus weight in anesthetized dog coronary artery; type: functional, Canis lupus familiaris
Procedure, shortened: (§4)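 Pentobarbital-anesthetized (32 mg/kg iv), ventilated dogs, allowed 30 min to stabilize. Continuous infusion of compound (1.0, 3.0 or 10.0 μg/kg/min) or saline began 15 min before 50 μA current was applied to an intraluminal electrode in the circumflex coronary artery. After 60 min of stimulation the animals were euthanized and the thrombus dissected and weighed. One treatment per animal.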

Canis familiaris [17] = assay: (§5) Percentage increase in left ventricular contractility in anesthetized dog; type: functional, Canis lupus familiaris, Heart left ventricle
Canis familiaris [18] = assay: as §5; type: functional, Canis lupus familiaris, Heart left ventricle; remark: listed apart in the source
Canis familiaris [19] = species: Canis familiaris; assay: Weight of thrombus; type: functional, Canis lupus familiaris; procedure, shortened: as §4
Canis familiaris [20] = species: Canis familiaris; assay: Ratio of positive inotropic activity to peripheral Vasodilator activity in dogs; type: functional, Canis lupus familiaris
Procedure, shortened: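 Inotropic ED20 is the iv bolus dose giving a 20% rise in dP/dtmax in anesthetized dogs. Vasodilator ED20 is the bolus dose into the brachial cannula of a constant-flow perfused forelimb (pentobarbital 30 mg/kg iv then 3.0 mg/kg/h, heparinized) giving a 20% fall in perfusion pressure. Each ED20 was taken from its dose-response curve; the ratio is PI/PV.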

Canis familiaris [21] = assay: Hemodynamic activity in anesthetized dog as percent change from baseline (2271 mmHg/s) in left ventricular myocardial activity at 3.1 mg/kg administered intravenously; type: functional, Canis lupus familiaris, Heart left ventricle; details: route intravenous
Procedure, shortened: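 Anaesthetised dogs were given one compound each, in ascending half-log iv doses 10 min apart, typically four to six doses. Each dose was dissolved in 0.9% saline or dilute HCl (0.1 or 1.0 N), made up with saline, and given as 0.1 mL/kg over 1 min after a 30-min control period. The readout was LV dP/dt_max from a differentiator amplifier, reported as maximum % change from control average ± SEM.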

Phosphodiesterase 3 [22] = biological target: T1, Phosphodiesterase 3; assay: Inhibition of phosphodiesterase 3 from human platelets at 1E-7-1E-4M or 1.0E-6 to 1E-3 M

Compound | Dose (Canis familiaris [1]) [mg/kg] | Change (Canis familiaris [2]) [%] | IC50 (Homo sapiens [7]) [µM] | IC50 (Homo sapiens [8]) [µM] | IC50 (Homo sapiens [9]) [µM] | IC50 (Homo sapiens [10]) [µM] | logP [11] | other results
CCC(=O)Nc1ccc(/C=C/C2=NNC(=O)CC2C)cc1 (configuration not stated) | 0.2 |  |  |  |  |  |  | 
Cc1[nH]c(=O)c(C#N)cc1-c1ccncc1 [MILRINONE] |  | 113 | 10 | 0.1 | 9 | 0.35 |  | Change (Canis familiaris [3]): 143%; Change (Canis familiaris [4]): 149%; Change (Canis familiaris [5]): 31%; Change (Canis familiaris [6]): 78%
CCc1[nH]c(=O)[nH]c1C(=O)c1ccncc1 [PIROXIMONE] |  | 41 | 60 | 15 |  |  |  | Change (Canis familiaris [3]): 93%; Change (Canis familiaris [4]): 144%; Change (Canis familiaris [5]): 8%; Change (Canis familiaris [6]): 16%
CC(=O)Nc1ccc(/C=C/C2=NNC(=O)CC2C)cc1 (configuration not stated) | 0.02 |  |  |  |  |  | 1.27 | IC50 (Phosphodiesterase 3 [12]): 0.87 µM; IC50 [13]: 2.8 µM
CC1CC(=O)NN=C1/C=C/c1ccc(-n2cnc3ccccc32)cc1 (configuration not stated) | 0.09 |  |  |  |  |  |  | 
CC1CC(O)=NN=C1c1ccc(-n2ccnc2)cc1 (configuration not stated) [CI-930] |  | 149 | 4 | 0.01 | 0.4 | 45 | 1.29 | Change (Canis familiaris [5]): 51%; Change (Canis familiaris [6]): 124%; Change (Canis familiaris [14]): 11%; Change (Canis familiaris [15]): 25%
CC1CC(=O)N(C)N=C1/C=C/c1ccc(-n2ccnc2)cc1 (configuration not stated) | 1 |  |  |  |  |  |  | 
O=C1CCC(c2ccc(-n3ccnc3)cc2)=NN1 [IMAZODAN] |  | 74 | 20 | 3 | 8 | 17 | 0.96 | Change (Canis familiaris [3]): 127%; Change (Canis familiaris [4]): 147%; Change (Canis familiaris [5]): 10%; Change (Canis familiaris [6]): 37%
CC(Cl)C(=O)Nc1ccc(C2=NNC(=O)CC2C)cc1 (configuration not stated) [AMIPIZONE] |  |  | 0.35 | 0.15 | 0.01 | 0.4 | 1.4 | Inhibition (Canis familiaris [16]): 54% and 73% and 77%; Increase (Canis familiaris [17]): 3%; Increase (Canis familiaris [18]): 10% and 23%; Thrombus weight (Canis familiaris [19]): 8.3 mg and 4.8 mg and 4.1 mg
CSc1ccc(C(=O)c2[nH]c(=O)[nH]c2C)cc1 [ENOXIMONE] |  | 19 | 120 | 15 |  |  |  | Change (Canis familiaris [3]): 47%; Change (Canis familiaris [4]): 83%; Change (Canis familiaris [5]): 5%; Change (Canis familiaris [6]): 7%; Ratio (Canis familiaris [20]): 0.58
Nc1cc(-c2ccncc2)c[nH]c1=O [INAMRINONE] |  | 9 | 250 | 15 | 50 | 500 |  | Change (Canis familiaris [3]): 32%; Change (Canis familiaris [4]): 85%; Change (Canis familiaris [21]): 165%
O=C1CCC(/C=C/c2ccc(-n3cnc4c3CCCC4)cc2)=NN1 | 0.1 |  | 5 | 0.45 | 1.7 | 1 | 2.47 | 
O=C1CCC(/C=C/c2ccc(-n3ccnc3)cc2)=NN1 | 0.02 |  | 6 | 0.2 |  |  | 1.21 | IC50 [13]: 1.1 µM; IC50 (Phosphodiesterase 3 [22]): 0.4 µM
CC1CC(=O)NN=C1/C=C/c1ccc(N)cc1 (configuration not stated) | 1 |  |  |  |  |  |  | 
O=C1CCC(CCc2ccc(-n3ccnc3)cc2)=NN1 | 1 |  |  |  |  |  |  | 
CC(=O)Nc1ccc(/C=C/C2=NNC(=O)C(C)(C)C2)cc1 | 1 |  | 4 | 0.25 |  |  |  | 
CC1CC(=O)NN=C1c1ccc(-n2cnc3c2CCCC3)cc1 (configuration not stated) [TETRAHYDROBENXIMIDAZOLE] |  |  | 4 | 0.015 | 0.5 | 0.75 | 2.52 | IC50 [13]: 0.15 µM; IC50 (Phosphodiesterase 3 [22]): 0.11 µM
Cc1cc(O)nnc1/C=C/c1ccc(-n2ccnc2)cc1 | 0.2 |  |  |  |  |  |  | 
Cc1ncn(-c2ccc(/C=C/C3=NNC(=O)CC3C)cc2)c1C (configuration not stated) | 0.05 |  | 30 | 1.5 |  |  |  | 
CC1CC(=O)NN=C1/C=C/c1ccc(-n2cnc3c2CCCC3)cc1 (configuration not stated) | 0.05 |  | 6 | 0.6 |  |  | 3.1 | IC50 (Phosphodiesterase 3 [12]): 0.018 µM; IC50 [13]: 0.1 µM
